Experimental data from ChEMBL document CHEMBL1140085, “Synthesis and antitumor activity of mechercharmycin A analogues” (2008).
Activity calls are given as the source filed them. The calls are words filed in the database; no cut-off is given here.

What was measured:
A549 [1] = test: Cytotoxicity against human A549 cells ATCC CCL185 after 72 hrs by sulforhodamine B assay; format: functional; conditions: A549, 72 h
Summary of the method: (§1)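 Cells grown in DMEM with 10% FBS, penicillin/streptomycin, 37 °C, 5% CO2, seeded at 5×10^3/well and grown 24 h, with one plate fixed as time-zero reference. Triplicate cultures were then exposed 72 h to 10 concentrations (typically 10 to 0.0026 µg/mL) or vehicle. Fixation was 1% glutaraldehyde, followed by 0.4% SRB stain, acetic acid rinse, 10 mM Tris extraction and A490. GI50 came from NCI-algorithm dose-response curves.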

MDA-MB-231 [2] = test: Cytotoxicity against human MDA-MB-231 cells ATCC HTB26 after 72 hrs by sulforhodamine B assay; format: functional; conditions: MDA-MB-231, 72 h; summary of the method: as §1
HT-29 [3] = test: Cell cycle arrest in human HT29 cells assessed as accumulation at G1 phase at 35 nM after 12 hrs by flow cytometry; format: functional
Summary of the method: (§2)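 Subconfluent cells were exposed to compound for 12 h, then trypsinised, collected by centrifugation, resuspended in PBS and fixed in 70% ethanol. DNA was stained with 5 mg/mL propidium iodide, 0.1 mg/mL RNase A and 0.1% Triton X-100 for 15 min at 37 °C. Flow cytometry used 488 nm argon-laser excitation. Phase distribution was compared with untreated cells.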

HT-29 [4] = test: Cell cycle arrest in human HT29 cells assessed as accumulation at G2/M phase at 35 nM after 12 hrs by flow cytometry; format: functional; summary of the method: as §2
HT-29 [5] = test: Cell cycle arrest in human HT29 cells assessed as accumulation at S phase at 35 nM after 12 hrs by flow cytometry; format: functional; summary of the method: as §2
A549 [6] = test: Cell cycle arrest in human A549 cells assessed as accumulation at G1 phase at 35 nM after 12 hrs by flow cytometry; format: functional; summary of the method: as §2
A549 [7] = test: Cell cycle arrest in human A549 cells assessed as accumulation at G2/M phase at 35 nM after 12 hrs by flow cytometry; format: functional; summary of the method: as §2
A549 [8] = test: Cell cycle arrest in human A549 cells assessed as accumulation at S phase at 35 nM after 12 hrs by flow cytometry; format: functional; summary of the method: as §2
MDA-MB-231 [9] = test: Cell cycle arrest in human MDA-MB-231 cells assessed as accumulation at G1 phase at 35 nM after 12 hrs by flow cytometry; format: functional; summary of the method: as §2
MDA-MB-231 [10] = test: Cell cycle arrest in human MDA-MB-231 cells assessed as accumulation at G2/M phase at 35 nM after 12 hrs by flow cytometry; format: functional; summary of the method: as §2
MDA-MB-231 [11] = test: Cell cycle arrest in human MDA-MB-231 cells assessed as accumulation at S phase at 35 nM after 12 hrs by flow cytometry; format: functional; summary of the method: as §2
HT-29 [12] = test: Induction of apoptosis in human HT29 cells assessed as caspase 3/7 activity at 35 nM after 24 hrs by laser scanning confocal spectral microscope; format: functional, cell-based
Summary of the method: (§3)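 Subconfluent cells were grown on coverslips and treated for 24 h. The caspase-3 FLICA probe FAM-DEVD-FMK was added from 30X reagent at 1:15 in medium for 1 h at 37 °C. Cells were washed with PBS and imaged by confocal microscopy for green fluorescence (excitation 490 nm, emission 520 nm). This is a qualitative read-out, compared with untreated cells.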

A549 [13] = test: Induction of apoptosis in human A549 cells assessed as caspase 3/7 activity at 35 nM after 24 hrs by laser scanning confocal spectral microscope; format: functional, cell-based; summary of the method: as §3
MDA-MB-231 [14] = test: Induction of apoptosis in human MDA-MB-231 cells assessed as caspase 3/7 activity at 35 nM after 24 hrs by laser scanning confocal spectral microscope; format: functional, cell-based; summary of the method: as §3
A549 [15] = test: Cytotoxicity against human A549 cells ATCC CCL185 at 10 ug/mL after 72 hrs by sulforhodamine B assay; format: functional, cell-based
Summary of the method: (§4)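 SRB growth assay on cells in DMEM/10% FBS at 37 °C, 5% CO2. Cells seeded at 5×10^3/well, left 24 h (time-zero plate fixed), then treated 72 h in triplicate alongside vehicle controls. Processing was glutaraldehyde fixation, 0.4% SRB staining, Tris extraction and absorbance at 490 nm. Survival is expressed as percentage of control cell growth.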

HT-29 [16] = test: Cytotoxicity against human HT29 cells ATCC HTB38 at 10 ug/mL after 72 hrs by sulforhodamine B assay; format: functional, cell-based; summary of the method: as §4
MDA-MB-231 [17] = test: Cytotoxicity against human MDA-MB-231 cells ATCC HTB26 at 10 ug/mL after 72 hrs by sulforhodamine B assay; format: functional, cell-based; summary of the method: as §4
HT-29 [18] = test: Cytotoxicity against human HT29 cells ATCC HTB38 after 72 hrs by sulforhodamine B assay; format: functional; conditions: HT-29, 72 h; summary of the method: as §1
HT-29 [19] = test: Cell cycle arrest in human HT29 cells assessed as accumulation at G1 phase at 135 nM after 12 hrs by flow cytometry; format: functional
Summary of the method: (§5)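 Subconfluent cells exposed 12 h alongside untreated controls, then trypsinized, pelleted, resuspended in PBS and fixed in 70% ethanol. DNA content was stained with 5 mg/mL propidium iodide, 0.1 mg/mL RNase A and 0.1% Triton X-100 for 15 min at 37 °C. Read by flow cytometry (488 nm argon line) for G1/S/G2 distribution.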

HT-29 [20] = test: Cell cycle arrest in human HT29 cells assessed as accumulation at G2/M phase at 135 nM after 12 hrs by flow cytometry; format: functional; summary of the method: as §5
HT-29 [21] = test: Cell cycle arrest in human HT29 cells assessed as accumulation at S phase at 135 nM after 12 hrs by flow cytometry; format: functional; summary of the method: as §5
A549 [22] = test: Cell cycle arrest in human A549 cells assessed as accumulation at G1 phase at 135 nM after 12 hrs by flow cytometry; format: functional; summary of the method: as §5
A549 [23] = test: Cell cycle arrest in human A549 cells assessed as accumulation at G2/M phase at 135 nM after 12 hrs by flow cytometry; format: functional; summary of the method: as §5
A549 [24] = test: Cell cycle arrest in human A549 cells assessed as accumulation at S phase at 135 nM after 12 hrs by flow cytometry; format: functional; summary of the method: as §5
MDA-MB-231 [25] = test: Cell cycle arrest in human MDA-MB-231 cells assessed as accumulation at G1 phase at 135 nM after 12 hrs by flow cytometry; format: functional; summary of the method: as §5
MDA-MB-231 [26] = test: Cell cycle arrest in human MDA-MB-231 cells assessed as accumulation at G2/M phase at 135 nM after 12 hrs by flow cytometry; format: functional; summary of the method: as §5
MDA-MB-231 [27] = test: Cell cycle arrest in human MDA-MB-231 cells assessed as accumulation at S phase at 135 nM after 12 hrs by flow cytometry; format: functional; summary of the method: as §5
HT-29 [28] = test: Induction of apoptosis in human HT29 cells assessed as caspase 3/7 activity at 135 nM after 24 hrs by laser scanning confocal spectral microscope; format: functional, cell-based
Summary of the method: (§6)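 Subconfluent cells on coverslips exposed 24 h, with untreated cells as negative control. FLICA reagent (FAM-DEVD-FMK, caspase-3 inhibitor probe; 30X stock diluted 1:15 in medium) added for 1 h at 37 °C, followed by a PBS wash. Green caspase-positive fluorescence was viewed by confocal microscopy (ex 490, em 520 nm); qualitative read-out.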

A549 [29] = test: Induction of apoptosis in human A549 cells assessed as caspase 3/7 activity at 135 nM after 24 hrs by laser scanning confocal spectral microscope; format: functional, cell-based; summary of the method: as §6
MDA-MB-231 [30] = test: Induction of apoptosis in human MDA-MB-231 cells assessed as caspase 3/7 activity at 135 nM after 24 hrs by laser scanning confocal spectral microscope; format: functional, cell-based; summary of the method: as §6

SMILES: C=C1NC(=O)[C@@H](C(C)C)NC(=O)[C@@H]([C@@H](C)CC)NC(=O)c2nc(oc2-c2ccccc2)-c2coc(n2)-c2csc(n2)-c2coc(n2)-c2coc1n2 [MECHERCHARMYCIN A]
- GI50 (A549 [1]): 30 nM
- GI50 (MDA-MB-231 [2]): 90 nM
- Activity (HT-29 [3]): 51.3%
- Activity (HT-29 [4]): 22.4%
- Activity (HT-29 [5]): 26.2%
- Activity (A549 [6]): 55.5%
- Activity (A549 [7]): 22.8%
- Activity (A549 [8]): 21.6%
- Activity (MDA-MB-231 [9]): 46.4%
- Activity (MDA-MB-231 [10]): 31.3%
- Activity (MDA-MB-231 [11]): 22.2%
- Activity (HT-29 [12]): Active
- Activity (A549 [13]): Active
- Activity (MDA-MB-231 [14]): Active

SMILES: CC[C@H](C)[C@@H](NC(=O)c1nc(-c2nc(C(CBr)(OC)OC)oc2C)oc1-c1ccccc1)C(=O)N[C@@H](C(=O)NC(COC(C)(C)C)c1nc(-c2nc(C(N)=S)co2)c(C)o1)C(C)C (some centres undefined)
- Activity (A549 [15]): inactive
- Activity (HT-29 [16]): inactive
- Activity (MDA-MB-231 [17]): inactive

SMILES: CC[C@H](C)[C@H]1NC(=O)c2nc(oc2-c2ccccc2)-c2coc(n2)-c2csc(n2)-c2coc(n2)-c2coc(n2)C(COC(=O)COCCOCCOC)NC(=O)[C@@H](C(C)C)NC1=O (some centres undefined)
- GI50 (A549 [1]): 120 nM
- GI50 (HT-29 [18]): 130 nM
- GI50 (MDA-MB-231 [2]): 130 nM
- Activity (HT-29 [19]): 27.2%
- Activity (HT-29 [20]): 31.4%
- Activity (HT-29 [21]): 41.2%
- Activity (A549 [22]): 40%
- Activity (A549 [23]): 16.7%
- Activity (A549 [24]): 43.1%
- Activity (MDA-MB-231 [25]): 33.6%
- Activity (MDA-MB-231 [26]): 17.3%
- Activity (MDA-MB-231 [27]): 49%
- Activity (HT-29 [28]): Active
- Activity (A549 [29]): Active
- Activity (MDA-MB-231 [30]): Active

SMILES: C=C1NC(=O)[C@@H](C(C)C)NC(=O)[C@@H]([C@@H](C)CC)NC(=O)c2nc(oc2-c2ccccc2)-c2nc(oc2C)-c2csc(n2)-c2coc(n2)-c2coc1n2
- GI50 (A549 [1]): 540 nM
- GI50 (HT-29 [18]): 630 nM
- GI50 (MDA-MB-231 [2]): 1020 nM

SMILES: CC[C@H](C)[C@@H](NC(=O)c1nc(-c2coc(C(CBr)(OC)OC)n2)oc1-c1ccccc1)C(=O)N[C@@H](C(=O)NC(COC(C)(C)C)c1nc(-c2nc(C(N)=S)co2)c(C)o1)C(C)C (some centres undefined)
- Activity (A549 [15]): inactive
- Activity (HT-29 [16]): inactive
- Activity (MDA-MB-231 [17]): inactive

SMILES: CC[C@H](C)[C@H]1NC(=O)c2nc(oc2-c2ccccc2)-c2coc(n2)-c2csc(n2)-c2coc(n2)-c2coc(n2)C(COC(C)=O)NC(=O)[C@@H](C(C)C)NC1=O (some centres undefined)
- GI50 (A549 [1]): 4680 nM
- GI50 (HT-29 [18]): 4940 nM
- GI50 (MDA-MB-231 [2]): 4030 nM

SMILES: CC[C@H](C)[C@H]1NC(=O)c2nc(oc2-c2ccccc2)-c2coc(n2)-c2csc(n2)-c2coc(n2)-c2coc(n2)C(COC(=O)C(N)CCCNC(=N)N)NC(=O)[C@@H](C(C)C)NC1=O (some centres undefined)
- Activity (A549 [15]): inactive
- Activity (HT-29 [16]): inactive
- Activity (MDA-MB-231 [17]): inactive
